Assay type in all cases: functional
Assay [1] has as its system Candida albicans. Put plainly: Antimicrobial activity against Candida albicans isolate R after 24 hrs by microdilution method. In a few lines: (§1)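 Broth microdilution in microtiter plates, read spectrophotometrically at 490 nm. MIC taken as the lowest drug dilution giving 50% growth inhibition. C. krusei […] run as control in each run. Read at 24 h and 48 h; trailing growth noted at 48 h.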
(Broth dilution looks for growth in wells or tubes with falling amounts of substance.)

Assay [2] concerns Candida albicans. In words: Antimicrobial activity against Candida albicans isolate C after 24 hrs by microdilution method. In a few lines:
as §1

The test system of assay [3] is Candida albicans. In words: Antimicrobial activity against Candida albicans isolate R after 48 hrs by EUCAST microdilution method. In a few lines: (§2)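 EUCAST broth microdilution, plates read spectrophotometrically at 490 nm. MIC is the lowest dilution giving 50% growth inhibition. C. krusei […] control included in each run.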
For assay [4], the system named is Candida albicans. In words: Antimicrobial activity against Candida albicans isolate R after 48 hrs by microdilution method. In a few lines: as §1
The test system of assay [5] is Candida albicans. Put plainly: Antimicrobial activity against Candida albicans isolate C after 48 hrs by EUCAST microdilution method. A digest of the protocol: as §2
The test system of assay [6] is Candida albicans. In words: Antimicrobial activity against Candida albicans isolate C after 48 hrs by microdilution method. In a few lines: as §1

For `CCC(C)n1ncn(-c2ccc(N3CCN(c4ccc(OCC5COC(Cn6cncn6)(c6ccc(Cl)cc6Cl)O5)cc4)CC3)cc2)c1=O` (stereo not drawn) [ITRACONAZOLE], the minimum inhibitory concentration (MIC) against Candida albicans [1], in the assay on Candida albicans [2], against Candida albicans [3], with Candida albicans [4], with Candida albicans [5] and against Candida albicans [6] was at most 0.03 µg/mL throughout.

Take `CC[C@@H]([C@H](C)O)n1ncn(-c2ccc(N3CCN(c4ccc(OC[C@@H]5CO[C@@](Cn6cncn6)(c6ccc(F)cc6F)C5)cc4)CC3)cc2)c1=O` [POSACONAZOLE]: the MIC with Candida albicans [1], in the assay with Candida albicans [2], against Candida albicans [3], in the assay on Candida albicans [4], against Candida albicans [5] and in the assay with Candida albicans [6] was at most 0.03 µg/mL each time.

`C[C@@H](c1ncncc1F)[C@](O)(Cn1cncn1)c1ccc(F)cc1F` [VORICONAZOLE]: the MIC – broadly, the lowest concentration found to suppress growth – was at most 0.03 µg/mL against Candida albicans [1]; at most 0.03 µg/mL in the assay with Candida albicans [2]; at most 0.03 µg/mL against Candida albicans [3]; at most 0.03 µg/mL with Candida albicans [4]; at most 0.125 µg/mL in the assay with Candida albicans [5]; at most 0.03 µg/mL against Candida albicans [6].

The values above are taken from ChEMBL document CHEMBL1629654, “Breakthrough Aspergillus fumigatus and Candida albicans double infection during caspofungin treatment: laboratory characteristics and implication for susceptibility testing” (2009).
